From the EternaBench riboswitch data

Test system: MS2 coat protein
Assay: apparent Kd, MS2 coat protein; higher = weaker binding; RNA-MaP array; FMN 200 µM where present
Summary of the method: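 Designs were transcribed by stalled E. coli RNA polymerase on Illumina sequencing-chip clusters. They were titrated with SNAP-549-labelled MS2 coat protein from 0.7 or 1.5 nM, doubling to 3 µM, in 100 mM Tris-HCl pH 7.5, 80 mM KCl, 4 mM MgCl2, BSA, DTT, yeast tRNA and Tween-20, without and then with constant ligand. The apparent Kd is the median of filtered per-cluster fits after normalisation of green signal to red-channel RNA signal and control-cluster median Fmax.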

[1] = designed as: OFF switch for flavin mononucleotide, no ligand
[2] = ligand present: flavin mononucleotide, designed as: OFF switch for flavin mononucleotide
[3] = designed as: ON switch for flavin mononucleotide, no ligand
[4] = ligand present: flavin mononucleotide, designed as: ON switch for flavin mononucleotide

| Sequence | apparent Kd [1] [µM] | apparent Kd [2] [µM] | apparent Kd [3] [µM] | apparent Kd [4] [µM] |
| --- | --- | --- | --- | --- |
| AUUGAGUGAGGAUAUCCCGCUGCCGUGCGACCAUGGAGCUGGGAGAAGGCACAUGAGGAUCACCCAUGUGAGUU | 0.0193 | 0.045 |  |  |
| UUUAAGUCAGGAUAUCGUUAAUUUAAUAAAUUAUUUUAAUUCGAGAAGGGACAUGAGGAUCACCCAUGUAAUUU | 0.0332 | 0.0486 |  |  |
| ACAUAAUACGAGAAGGGAGUACAUGAGGAUCACCCAUGUGCUCAGGUGUACUCAGGAUAUCGGCUGACGCAAGGUUCAGGGAAU | 0.0116 | 0.0943 |  |  |
| GAGUGCUUAGGAUAUACAUGAGGAUCACCCAUGUGCUUCAGCUAGGAGACUAGCAUUGGUAGAAGGAAGUACUC | 0.0145 | 0.0486 |  |  |
| UCUACGCGAAUCAAGAUGGAUAGAACAUGAGGAUCACCCAUGUAGGAUAUGCUACACAAAGUGUAGCAGAAGGACAAGCGUAGA | 0.0251 | 0.0357 |  |  |
| AUAGUUUUUGAGAAGGCAUUUCUUAAGUGAUCUUACUAGUACAUGAGGAUCACCCAUGUUUUGUAUGAGGAUAUCAGUAGGUUG | 0.0339 | 0.0317 |  |  |
| GAGAUGACAGUCAGGAUAUCUGUAGGGCGGACUUAAGAGAAGGGACAUGAGGAUCACCCAUGUGUGAUUGGUUU | 0.266 | 0.347 |  |  |
| UCAUACGUUGAGGAUAUGUCAGUUAGUAUAUUUACAGAAGGCGAUACAUGAGGAUCACCCAUGUUUAUGGGCAU | 0.219 | 0.298 |  |  |
| GGGUACAUCGGAGGAUAUCAUGUAAAUACAUGAGGAUCACCCAUGUCGUUGGAGACAUCGGAGAUUGAGAAGGCCGAUGUACCG |  |  | 0.199 | 0.339 |
| GUCAUGUAAGGAUAUCUUACAUGUGACUUCGGUCACUGUCAAGAGAAGGUACAUGAGGAUCACCCAUGUUCGAC | 0.0172 | 0.0218 |  |  |
| AGCUGUGGCCGAGGAUAUCUAUCCAAUAAAACCGAAAUAUAAUCGGACAUGAGGAUCACCCAUGUAGAGAAGGCGGUCUCAGCA | 0.0224 | 0.0305 |  |  |
| AAUAACAGAGGAUAUACUGUUUUAUGUGUUUGUUGUUUUAAACAUGAGGAUCACCCAUGUAGAAGGCUGAAUGA | 0.0265 | 0.0252 |  |  |
| GCUGUCGCGUGAGGAUAUGGUCGGCUUUGCUGACCAGAAGGCAUGUCAAUAGACAUGAGGAUCACCCAUGUGGUUAGGGCGGCU |  |  | 1.02 | 0.134 |
| CAGUGCUGUUGAGAGGAUAUGCGGCGACGGACAUGAGGAUCACCCAUGUUAGCGACAGCGUUGCGGCAGAAGGCUCUGCCCGCUA |  |  | 0.0523 | 0.0231 |
| GUGUACAGAGGAUAUACAUAAGCUAGGAAACUAGCAACCUCACAUGAGGAUCACCCAUGUAGAAGGCUGUACAC | 0.189 | 0.0596 |  |  |
| GCUGUCGCAUGAGGAUAUGGUCAGGUUUCCUGACCAGAAGGCAUGUCGAUAGACAUGAGGAUCACCCAUGUAGUAAAGACAGCA |  |  | 0.855 | 0.0661 |
| GGGUGACAUGAGGAUCACCCAUGUCAGGAUAUUGAGCUUGAGCUGAAAAGUUCGAGUUCGAGAAGGGACUGCCC | 0.052 | 0.229 |  |  |
| GAGUGACAUGAGGAUCACCCAUGUAAGGAUAUACGGUUGGUAGAGAGAGGGCUAAAGGGUAGAAGGUACGAAGG | 0.0767 | 0.0487 |  |  |
| CAGCGAAAGCUGAAUGUCGGAGCAGAGGAUAUUACAUGAGGAUCACCCAUGUAUGAACCAAAAUGUAAGAAGGCUGCUCCGACA | 0.844 | 0.0204 |  |  |
| GAGUGGAAGGCCGCUACAUGAGGAUCACCCAUGUGCUAAGCACAGGAUAUCGCGCGGACCCGGCGCGAGAAGGGUGACGGCCUG |  |  | 0.463 | 0.268 |
| UGUUGUAUUACAGGAUAUCUAGUAUUUUUAUUUAGAGAAGGGUAUUCACAUGAGGAUCACCCAUGUAUAUACGAGGAAGUUGUG |  |  | 0.0343 | 0.0388 |
| UUUUUUCCUCAUGUACAUGAGGAACAUGAGGAUCACCCAUGUAGAAGGAUUUCCCUUAAAUUAAGAUAGGAUAUACAUAUAUUU | 0.087 | 0.0705 |  |  |
| UGGUACUAGGGAGGAUAUGGGAAGAUACAUGAGGAUCACCCAUGUUCAAGAAUGCCGAGAGGCAACUAGAAGGCCCUAGUACCU |  |  | 0.928 | 0.0462 |
| AGAGAGUGACAGAAGGGCAAGCUCGAUUGCGGAGAACGCGAUCGAGCUUGCAGGAUAUGUUGAACAUGAGGAUCACCCAUGUCA |  |  | 0.00798 | 0.00694 |
| UUGUUAGGGAGAGGAUAUUGACAUGAGGAUCACCCAUGUACUUGGGAGUGUUUACUGAAUUCUCACGAGAAGGCUUACAAAUUU | 0.175 | 0.147 |  |  |
| UUAUUAAAUGUAGGAUAUGCAUAUUAUUAUUAUGCAGAAGGACAUGAGGAUCACCCAUGUAUAUUAUUAUUAUUUAUUAUAUAU | 0.0448 | 0.0656 |  |  |
| GGUGGUGAGCAAGGAUAUCGCCACUGCGUGACCUCACAACGGAUACAUGAGGAUCACCCAUGUGGCGAGAAGGUGCGGGAACGG | 0.0294 | 0.044 |  |  |
| AAGAAACAUGAGGAUCACCCAUGUGUAAAUAUGGGAGGAUAUACAAGGACGUAAGUCAAGGUAGAAGGCCUAAGAA |  |  | 0.172 | 0.0327 |

| Sequence | apparent Kd [1] [µM] | apparent Kd [2] [µM] | apparent Kd [3] [µM] | apparent Kd [4] [µM] |
| --- | --- | --- | --- | --- |
| GUAUACGAUGAGGAUAUAUGAUAUCAAAGCAUCAUAGAAGGCAUCACAUGAGGAUCACCCAUGUGAUCUUCUAG | 0.0157 | 0.0526 |  |  |
| GGGACCGUACUCCUGUUGUACUCUGAGGAUAUCCGUUACGGACAUGAGGAUCACCCAUGUACGGCGGAGAAGGCAGAUCUCAUA |  |  | 0.00644 | 0.00526 |
| GAAUAAUUGAUCCAAUAUAACAACAUGAGGAUCACCCAUGUGCAGGAUAUCGUGUGUGUUAUAUACGAGAAGGGCAAGAACUGU | 0.729 | 0.594 |  |  |
| GCUCUUGUCAAGAAGGGCUCGCGGGACGCUGCAGCAGGAUAUUGACAUGAGGAUCACCCAUGUCGACCGGAACACCAUUGAGGG | 0.0222 | 0.196 |  |  |
| GAUCGCCGUGUCAGGAUAUCUUGUGUACCCACGUUAGAGAAGGGACAUGAGGAUCACCCAUGUACCCUGGCUUU | 0.0206 | 0.0205 |  |  |
| ACAUGAGGAUCACCCAUGUGUGCAUAGGAUAUUGUGGAUUAGGGAUGUUUUUUUGGAUUUGCCUACAAGAAGGAUGAAAGUGUU |  |  | 0.0143 | 0.0126 |
| UUCAUCAAUGAAGGAUAUCUAUGUCCAACAUGAGGAUCACCCAUGUUGAGGAUCACCUAUGUAUAGGAGAAGGUUAAUAUAACU |  |  | 0.00732 | 0.00628 |
| CAGAAGUCAGGAUAUGCAUGGCGGGACUUGCGUCGUGGCGUGCAGAAGGGACAUGAGGAUCACCCAUGUGGAGU | 0.173 | 0.251 |  |  |
| GGGCCGAAAGGCCCGCGGGCCCGGGAGGAUAUACAUGAGGAUCACCCAUGUCCGGCGAAAGCCGGGUAGAAGGCCCGGGCCCGC | 0.00538 | 0.00703 |  |  |
| AUGCUGUCAGGAUAUCGUUAAUUUAGUUGUUUGUAUUAGUUCGAGAAGGGACAUGAGGAUCACCCAUGUAUGUA | 0.0307 | 0.0548 |  |  |
| GUCGGAAACGACAAAAGUAUGGAUCCAGAAGGUAUGAAACAUGAGGAUCACCCAUGUCAAAGACAUGAGGAUAUGGAUCCAUAC |  |  | 0.0324 | 0.00954 |
| UUUAAUUAGUAAGGAUAUACUAGUGAUUAACUUGUAGAAGGUACAGUCUUAUGUAUAACAAAUUAACAUGAGGAUCACCCAUGU |  |  | 0.00954 | 0.0083 |
| CGACUGUGAGGAUAUGGUGAGUAGUGCCUGAGCGCUGCUCACCAGAAGGCACAUGAGGAUCACCCAUGUAUAGC | 0.0417 | 0.165 |  |  |
| AUAUCAAGCAAGGAUAUGCAAAUGGUUAUUUAUGCAGAAGGUGCGACAUGAGGAUCACCCAUGUUUCUGGGUUU | 0.0877 | 0.134 |  |  |
| UUUGCAUUCCGAGGAUAUUCAUUUAUUGUCUUCACAUGAGGAUCACCCAUGUGGCGCUUGCGCCGGGAGAAGGCGGUUUGCUUU |  |  | 0.0217 | 0.0249 |
| GGCGAACAUGAGGAUCACCCAUGUCAGGAUAUCUCUCGCGUUGAAUUGAGGGUGUGUGAGAGAAGGGAUAUGUA | 0.0497 | 0.0499 |  |  |
| CAGCAAUGUAAGAAGGUAUUUAUUAUUAUAUUAUAAGGAUAUUACAUGAGGAUCACCCAUGUAUGAACCAAUAGCUGAAUUAUA | 0.0061 | 0.00588 |  |  |
| AAAUCAGCAGGAUAUACGAUUUUAUGCUAGAUAGAGGGACCACAUGAGGAUCACCCAUGUAGAAGGGCUAGAUA | 0.0246 | 0.0264 |  |  |
| UUCCAGCUUGUCAGGAUAUACUUAGGGUAAUCAGAGUAGAAGGGACAUGAGGAUCACCCAUGUGACGCUUGAGC | 0.0652 | 0.118 |  |  |
| ACGUAUAGAGGAUAUAGUGAAUAUUACAUGAGGAUCACCCAUGUUCUUCAAAGCAUAUUCCUAGAAGGCUGAUGAA | 0.0447 | 0.0836 |  |  |
| UUGGACGUCGUAGGAUAUGUAGGAUACUCCUACAUGAGGAUCACCCAUGUUGACAUGGAGGAAGGACAGAAGGACGGUGUCCAU |  |  | 0.0258 | 0.00646 |
| AGGAAGUAAAGAGACAUGAGGAUCACCCAUGUGACUGCAUCACAGGAUAUGUCGAGCGAAGCACAACAGAAGGGUGAUCAGGGC |  |  | 0.0652 | 0.12 |
| CAGAUAAAAGUGUGGUCGUCGACAUGAGGAUCACCCAUGUACGAGGAUAUGUAAUAUACGGUAUAGCAGAAGGCGUAUGGGUGU | 0.0746 | 0.103 |  |  |
| GAGCGAAAGCUCAAUGUCGAUAGCAGAAGGACACAUGAUAACAUGAAAACAUGAGGAUCACCCAUGUAGGAUAUGCUAUCGACU | 0.00857 | 0.0139 |  |  |
| AAAACGAAAGUCGAACGAUGUAGCAGAAGGACAUGAGGAUCACCCAUGUCAGCUGUAACAGCCAUGUAGGAUAUGCUACAUUUU | 0.00547 | 0.00635 |  |  |
| GGUGUACAUGAGGAUCACCCAUGUCGACCGCUCACAGGAUAUUUAAUACAAACUGGUAGCGGAGAAGGGUGAGGAA |  |  | 0.295 | 0.312 |
| AGCAAGUAUACAUGAGGAUCACCCAUGUUUUUUAGGGUUUUCAGAAGGUACAUUUUGAGAUAGAGUAAGGAUAUGAAAUAUGCG |  |  | 0.101 | 0.0457 |
